The text below walks through data of ChEMBL document CHEMBL1127668, “Antagonist, partial agonist, and full agonist imidazo[1,5-a]quinoxaline amides and carbamates acting through the GABAA/benzodiazepine receptor” (J Med Chem, 1994).

Usually Ki stands for a dissociation constant, usually derived from enzyme kinetics or from competition with a known ligand. Read a high Ki as weaker binding. As a reminder, the ED50 is the midpoint of the dose-response relation.

Where “and” joins values, the source holds several entries; their conditions need not be identical. Equal entries are not always repeated.

Assay [1] is filed under the species Rattus norvegicus. The assay is described as follows: Chloride ion influx in rat cerebrocortical membranes. The format is functional.
Assay [2] concerns the target GABA-A receptor; anion channel. Description: Displacement of [3H]- flunitrazepam from rat GABA-A benzodiazepine receptor. The format is protein-complex assay. On the technique in general: Loss of bound radioactivity is the signal in a displacement assay; it reports binding, not function.
Assay [3] deals with T1, GABA-A receptor; anion channel (Rattus norvegicus) (UniProt O09028+P15431+P18506+P18508+P19969+P20236+P23574+P23576+P28471+P28473+P30191+P62813+P63079+P63138+Q91ZM7+Q9ES14). The assay is described as follows: Shift in the affinity of [35S]TBPS for the chloride channel of GABAA receptor complex in the presence and absence of compound. It is filed as protein-complex assay.

A short description of assay [4]: Displacement of [3H]flunitrazepam from alpha-1-beta-2-gamma-2 GABA-A receptor subunits expressed in Sf9 cell membranes. Also on record: species or system Rattus norvegicus. Summed up: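 Sf-9 membranes from cells infected with baculovirus carrying α1, β2 and γ2 cDNAs, harvested 60 h postinfection. Assay in normal saline with 6 nM [3H]flunitrazepam, 50 µg membrane protein and six test concentrations; 60 min at 4 °C; glass-fiber filtration, four cold washes, scintillation counting.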

The nature of assay [5]: Displacement of [3H]-Ro- 15-4513 from alpha-1-beta-2-gamma-2 GABA-A receptor subunits expressed in Sf9 cell membranes. Also on record: species or system Rattus norvegicus.
In assay [6] the test system is Rattus norvegicus. Description: The compound was tested for antagonistic activity against metrazole induced convulsions in rats after ip administration. The format is functional.
Assay [7] concerns the target GABA A receptor alpha-6/beta-2/gamma-2 (Homo sapiens, UniProt P18507+P47870+Q16445). The assay is described as follows: Displacement of [3H]-Ro- 15-4513 from alpha-6-beta-2-gamma-2 GABA-A receptor subunits expressed in Sf9 cell membranes. Summed up: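 Sf-9 cells infected with baculovirus carrying α6, β2 and γ2 cDNAs, harvested 60 h postinfection; membranes stored at -80 °C in 300 mM sucrose, 5 mM Tris/HCl pH 7.5, 20% glycerol. 50 µg membrane protein with 6 nM [3H]Ro 15-4513 and six test concentrations in normal saline, 60 min at 4 °C; filtered, washed, scintillation counted.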

For assay [8], the system named is Rattus norvegicus. The assay is described as follows: The compound was tested for antagonistic activity against metrazole induced convulsions in rats, after ip administration. It is filed as functional.
The target of assay [9] is T1, GABA-A receptor; anion channel (Rattus norvegicus). The assay is described as follows: Inhibition of [35S]TBPS binding to GABA-A receptor complex. The format is protein-complex assay.

GABA A receptor alpha-6/beta-2/gamma-2, sequence (P47870 whole entry): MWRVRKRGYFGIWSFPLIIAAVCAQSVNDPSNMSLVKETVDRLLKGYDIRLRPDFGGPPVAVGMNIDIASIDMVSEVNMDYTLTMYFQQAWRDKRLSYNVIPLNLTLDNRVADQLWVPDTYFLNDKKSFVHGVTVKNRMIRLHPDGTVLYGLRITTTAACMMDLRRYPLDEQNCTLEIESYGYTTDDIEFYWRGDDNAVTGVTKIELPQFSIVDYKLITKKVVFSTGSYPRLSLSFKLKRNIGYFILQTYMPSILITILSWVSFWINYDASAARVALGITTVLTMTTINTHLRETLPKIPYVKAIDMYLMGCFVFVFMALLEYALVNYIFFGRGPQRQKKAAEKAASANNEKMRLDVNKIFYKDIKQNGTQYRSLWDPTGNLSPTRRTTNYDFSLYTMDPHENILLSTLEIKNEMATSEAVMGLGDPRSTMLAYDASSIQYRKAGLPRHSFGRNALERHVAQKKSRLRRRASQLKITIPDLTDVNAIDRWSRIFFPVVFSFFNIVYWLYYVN
GABA A receptor alpha-6/beta-2/gamma-2, sequence (P18507 whole entry): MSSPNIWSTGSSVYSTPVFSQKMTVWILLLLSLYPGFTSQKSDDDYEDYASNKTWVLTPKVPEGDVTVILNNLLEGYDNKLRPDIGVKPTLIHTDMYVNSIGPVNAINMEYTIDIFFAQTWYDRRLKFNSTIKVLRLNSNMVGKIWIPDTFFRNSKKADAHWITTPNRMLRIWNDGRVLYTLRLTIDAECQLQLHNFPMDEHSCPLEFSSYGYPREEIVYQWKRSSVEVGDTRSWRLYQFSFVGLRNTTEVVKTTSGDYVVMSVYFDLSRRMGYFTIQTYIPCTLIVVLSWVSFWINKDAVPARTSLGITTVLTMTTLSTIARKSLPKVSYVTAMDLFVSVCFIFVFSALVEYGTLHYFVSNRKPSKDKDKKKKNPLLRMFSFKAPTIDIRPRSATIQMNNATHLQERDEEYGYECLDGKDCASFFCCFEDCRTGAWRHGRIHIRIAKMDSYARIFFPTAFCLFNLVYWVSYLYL
GABA A receptor alpha-6/beta-2/gamma-2, sequence (Q16445 whole entry): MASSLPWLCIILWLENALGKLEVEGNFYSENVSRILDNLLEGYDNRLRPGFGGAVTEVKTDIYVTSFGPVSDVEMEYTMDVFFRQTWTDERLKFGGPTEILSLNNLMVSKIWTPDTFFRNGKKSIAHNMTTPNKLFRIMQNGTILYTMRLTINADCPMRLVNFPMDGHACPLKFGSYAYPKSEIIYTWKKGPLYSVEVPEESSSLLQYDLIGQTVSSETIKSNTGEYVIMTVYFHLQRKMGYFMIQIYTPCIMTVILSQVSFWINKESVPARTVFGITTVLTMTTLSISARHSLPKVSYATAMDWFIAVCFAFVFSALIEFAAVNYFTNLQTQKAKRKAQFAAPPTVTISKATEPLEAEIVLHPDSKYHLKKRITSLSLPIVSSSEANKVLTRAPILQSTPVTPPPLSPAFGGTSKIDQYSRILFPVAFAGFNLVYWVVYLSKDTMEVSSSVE

Turning to `O=C1CCC2c3c(-c4noc(C5CC5)n4)ncn3-c3ccccc3N12` (stereo not given), in assay [1], the Chlorine uptake stood at 0.29. For the same compound, in [2], the Ki came out at 0.87 nM. Also, the TBPS shift in assay [3] is 1.15.
For `O=C(c1ccccc1)N1Cc2c(-c3noc(C4CC4)n3)ncn2-c2ccc(F)cc21`, the Chlorine uptake in assay [1] was determined as 0.67. Also, the Ki in assay [4] is 0.4 nM; in [2], 0.58 nM; in assay [5], above 10000 nM. The TBPS shift in [3] was 0.98.
The compound `O=C1CC[C@@H]2c3c(-c4noc(C5CC5)n4)ncn3-c3ccccc3N12` yielded a Ki in assay [2] of 0.65 nM. Further, the TBPS shift in [3] was 0.9. Further, the 50% effective dose (ED50) in assay [6] was found to be 1.9 mg/kg.
`CC(C)OC(=O)N1c2ccccc2-n2cnc(-c3noc(C4CC4)n3)c2C1(C)C`: in assay [1], the Chlorine uptake turned out to be 0.7. The same compound registered an inhibitory constant (Ki) in assay [2] of 6.7 nM. Moreover, the TBPS shift in [3] is 1.2. For the same compound, the 50% effect level in assay [6] (ED50) was put at a dose of 3.7 mg/kg.
Turning to `Cc1ccc(-c2nc3ccc(C)cn3c2CC(=O)N(C)C)cc1` [ZOLPIDEM], it took a dose of 4.4 mg/kg to reach the 50% effect level in assay [6] (ED50).
Take `CC(=O)N1Cc2c(-c3noc(C4CC4)n3)ncn2-c2ccc(F)cc21`: the Ki came out at 0.6 nM in [4], 0.69 nM in assay [2] and 81 nM in assay [5]. Also, in [3], the TBPS shift was found to be 1.11.
Regarding `CC(=O)N1Cc2c(-c3noc(C4CC4)n3)ncn2-c2cccc(F)c21`, the Ki in [4] is 0.8 nM; in [5] it was 107 nM.
Turning to `CN1C(=O)CN=C(c2ccccc2)c2cc(Cl)ccc21` [DIAZEPAM], the Chlorine uptake in assay [1] was 1. In assay [7], the Ki was above 7000 nM. This compound registered a median effective dose (ED50) in assay [8] of 0.5 mg/kg.
`O=C(c1ccccc1Cl)N1Cc2c(-c3noc(C4CC4)n3)ncn2-c2ccccc21` showed a Chlorine uptake in assay [1] of 0.28. Besides, the inhibition constant (Ki) in assay [2] is 1.4 nM. Moreover, the TBPS shift in assay [3] is 0. The same compound yielded an ED50 in assay [6] above 50 mg/kg.
As for `CCOC(=O)c1ncn2c1CN(C)C(=O)c1cc(N=[N+]=[N-])ccc1-2` [Ro-154513], the Ki in assay [4] came out at 15 nM; in [7], 5.4 nM.
`CC(=O)N1Cc2c(C(=O)OC(C)(C)C)ncn2-c2ccccc21`: the Chlorine uptake in assay [1] was found to be 0. Further, the TBPS shift in assay [3] was -0.06.
Compound `CC(C)(C)OC(=O)c1ncn2c1CN(C(=O)c1ccccc1Cl)c1ccccc1-2` registered a Chlorine uptake in [1] of -0.15. In assay [2], this compound gave an inhibitory constant (Ki) of 4 nM. Besides, the TBPS shift in [3] was 0.2. The compound further returned an ED50 in [6] above 50 mg/kg.
In turn, `CC(=O)N1c2ccccc2-n2cnc(-c3noc(C4CC4)n3)c2C1(C)C` had an inhibition constant Ki in [2] of 4.8 nM. In addition, the TBPS shift in assay [3] is 0.7. This compound also showed an ED50 in [6] of 30 mg/kg.
For `COC(=O)N1c2ccccc2-n2cnc(-c3noc(C4CC4)n3)c2C1(C)C`, in assay [1], the Chlorine uptake is 1.18 and 0.4. The compound further showed an inhibition constant (Ki) in assay [2] of 6.8 nM. The TBPS shift in assay [3] is 1.04 and 0.8. In addition, the 50% effective dose (ED50) in assay [6] was above 50 mg/kg.
`O=C1CC[C@H]2c3c(-c4noc(C5CC5)n4)ncn3-c3ccccc3N12` yielded a Ki in assay [2] of 0.62 nM. In assay [3], the TBPS shift was 1.05. It took a dose of 1.1 mg/kg to reach the 50% effect level in assay [6] (ED50).
On to `CC(=O)N1Cc2c(-c3noc(C4CC4)n3)ncn2-c2ccccc21`, for which the inhibition constant Ki in assay [4] was found to be 2.7 nM; in assay [2], 1.5 nM; in [5], 124 nM. Besides, in assay [3], the TBPS shift was determined as 0.9. It took a dose of 35 mg/kg to reach the 50% effect level in assay [6] (ED50).
In assay [1], `O=C1OCC2c3c(-c4noc(C5CC5)n4)ncn3-c3ccccc3N12` (stereo not given) showed a Chlorine uptake of 0.5. The compound further came in with an inhibition constant (Ki) in assay [2] of 2.4 nM. Besides, the TBPS shift in assay [3] is 0.96.
In assay [1], `O=C(c1ccccc1)N1Cc2c(-c3noc(C4CC4)n3)ncn2-c2cccc(F)c21` yielded a Chlorine uptake of 0.9. Further, the Ki in [4] came to 0.3 nM; in assay [2] it was 0.77 nM; in assay [5], 681 nM. Further, the TBPS shift in assay [3] was found to be 0.87. Further, the ED50 in assay [8] is 25 mg/kg.
The compound `CC(C)(C)OC(=O)N1Cc2c(-c3noc(C4CC4)n3)ncn2-c2ccccc21` showed an inhibition constant Ki in assay [2] of 1.9 nM. For the same compound, the TBPS shift in assay [3] amounted to 2.9. The same compound returned an ED50 in assay [6] of 0.06 mg/kg.
Regarding `CC(=O)N1Cc2c(-c3nc(C4CC4)no3)ncn2-c2ccccc21`, the Chlorine uptake in assay [1] is 0.6. In [2], this compound had an inhibition constant (Ki) of 6.6 nM. The TBPS shift in assay [3] was determined as 0.7. Moreover, in assay [6], the ED50 was determined as 42 mg/kg.
Consider `O=C(c1ccccc1)N1Cc2c(-c3noc(C4CC4)n3)ncn2-c2ccccc21`, for which the Ki was found to be 0.3 nM in [4], 4.3 nM in assay [2] and 1140 nM in assay [5]. In assay [3], the TBPS shift stood at 0.5.
Take `CC(C)(C)OC(=O)c1ncn2c1C1CCC(=O)N1c1ccccc1-2` (stereo not given): the inhibition constant Ki in assay [4] worked out at 0.4 nM; in assay [2], 0.76 nM; in assay [5], 13.2 nM. The ED50 in [6] was above 50 mg/kg. In addition, the TBPS shift in assay [9] is 0.06.
With `CC(C)(C)OC(=O)c1ncn2c1CN(C(=O)OC(C)(C)C)c1ccccc1-2`, the Chlorine uptake in assay [1] stood at 0.14. Also, the affinity in assay [2], expressed as Ki, was 5.1 nM. In addition, the TBPS shift in assay [3] turned out to be 0.45.
